We go through 28 compounds from ChEMBL document CHEMBL4145654, “Structure-Based Discovery of CF53 as a Potent and Orally Bioavailable Bromodomain and Extra-Terminal (BET) Bromodomain Inhibitor” (J Med Chem, 2018).

Bounds are passed on as bounds.

Series [1] can be described thus: Drug uptake in tumor of SCID mouse xenografted with human MDA-MB-231 cells at 50 mg/kg administered via oral gavage measured after 6 hrs. To be noted: read-out: Drug uptake. Type of series: ADME, organism-based, Neoplasm. An outline of the steps:
(§1)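 Limited PK in SCID mice bearing MDA-MB-231 tumors, 50 mg/kg given by oral gavage. Plasma and tumor tissue drug levels measured at two time points per compound. Values are the mean of two mice/tumors per time point.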

Series [2] deals with Bromodomain-containing protein 4 (Homo sapiens, UniProt O60885). Briefly: Inhibition of FAM-labeled ZBA248 binding to recombinant human BRD4 bromodomain 1 (44 to 168 residues) expressed in Rosetta2 Escherichia coli DE3 cells after 30 mins by fluorescence polarization assay. Summed up: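 Recombinant human BRD4 BD1 (residues 44−168) in a fluorescence polarization competitive binding assay, run as described in earlier work.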
(Polarisation of emitted light reports the rotation of a fluorescent probe.)

The nature of series [3]: Drug uptake in tumor of SCID mouse xenografted with human MDA-MB-231 cells at 50 mg/kg administered via oral gavage measured after 1 hr. Type of series: ADME, organism-based, Neoplasm. To be noted: read-out: Drug uptake. Summed up:
as §1
Background: Xenograft models place foreign cells or tissue in a host animal.

A further series has as its system MOLM-13. The experiment in a line: Growth inhibition of human MOLM13 cells after 4 days by WST-8 assay. In kind it is functional, cell-based. To be noted: MOLM-13, 96 h. Summed up:
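Leukemia cells, used within 3 months of thaw, were seeded at 10 000 cells/well and exposed to serially diluted compound in culture medium for 4 days. WST-8 reagent was added at 10% (v/v) final for 1−3 h, and absorbance was read at 450 nm. Readings were normalized to DMSO-treated cells, and the IC50 was fitted by nonlinear regression.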
On the technique in general: Tetrazolium assays rely on reduction of a dye to a coloured formazan, in cell work by metabolically active cells.

Series [4] is described as follows: Plasma concentration in SCID mouse xenografted with human MDA-MB-231 cells at 50 mg/kg administered via oral gavage measured after 6 hrs. In kind it is ADME, organism-based. An outline of the steps:
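SCID mice carrying MDA-MB-231 tumors dosed orally at 50 mg/kg. Plasma drug level determined by LC-MS/MS (positive-ion MRM, C18 column, formic acid/acetonitrile gradient). Value is the mean from two mice per time point.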

The nature of series [5]: Plasma concentration in SCID mouse xenografted with human MDA-MB-231 cells at 50 mg/kg administered via oral gavage measured after 1 hr. Type of series: ADME, organism-based. Summed up:
as §1

Series [6] concerns MDA-MB-231. The experiment in a line: Growth inhibition of human MDA-MB-231 cells after 4 days by WST-8 assay. To be noted: MDA-MB-231, 96 h. In kind it is functional, cell-based. Summed up:
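Cells used within 3 months of thaw. Breast cancer cells seeded at 3000 cells/well, then serially diluted compound added, cultured 4 days. Growth read by WST-8 (10% v/v final, 1−3 h, 450 nm). Readings normalized to DMSO-treated cells. IC50 by nonlinear regression.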

For a further series, the system named is RS4-11. The experiment in a line: Antitumor activity against human RS4:11 cells xenografted in SCID mouse assessed as tumor growth inhibition at 50 mg/kg administered via oral gavage measured on day 35. In kind it is functional. To be noted: RS4-11, po, 840 h, read-out: TGI. Summed up: (§2)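 Each SCID mouse received a single dorsal subcutaneous tumor of 5 × 10⁶ RS4;11 or MDA-MB-231 cells in 50% Matrigel. At about 100 mm3, mice were randomised to treatment or vehicle control groups. Dosing was by oral gavage at the stated schedules. Tumor volume was L × W²/2, and body weight was tracked. TGI versus vehicle at end of treatment was tested by unpaired two-tailed t-test.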

For series [7], the system named is MDA-MB-231. Briefly: Antitumor activity against human MDA-MB-231 cells xenografted in SCID mouse assessed as tumor growth inhibition at 50 mg/kg administered via oral gavage measured on day 44. In kind it is functional. To be noted: MDA-MB-231, po, 1056 h, read-out: TGI. An outline of the steps: as §2
Series [8] in a line: Drug uptake in tumor of SCID mouse xenografted with human MDA-MB-231 cells at 50 mg/kg administered via oral gavage measured after 0.5 hrs. Type of series: ADME, organism-based, Neoplasm. To be noted: read-out: Drug uptake. Summed up:
as §1

The nature of series [9]: Plasma concentration in SCID mouse xenografted with human MDA-MB-231 cells at 50 mg/kg administered via oral gavage measured after 0.5 hrs. Type of series: ADME, organism-based. An outline of the steps: as §1

Consider `COc1cc2c(cc1-c1c(C)noc1C)[nH]c1nc(C)nc(Nc3cc(C(C)(C)C)nn3C)c12`, for which the concentration at 6 h in [1] was found to be 268 ng/g; in series [4], 458 ng/mL. Further, the figures for the IC50 (in series [2]; in the series on MOLM-13; in the series on MDA-MB-231 [6]) were 10.5 nM, 23 nM and 23.5 nM, respectively. Moreover, in series [2], the Ki is 1.2 nM. Besides, the values for the concentration at 1 h in [3] and in series [5] were 305 ng/g and 923 ng/mL, respectively.

Regarding `COc1cc2c(cc1-c1c(C)noc1C)[nH]c1nc(C)nc(Nc3c4c(nn3C)CCC4)c12`, the concentration at 6 h in [1] came to 600 ng/g; in [4], 1580 ng/mL. Besides, the values for the IC50 (in series [2]; in the series with MOLM-13; in the series with MDA-MB-231 [6]) were 5.5 nM, 5 nM and 67 nM, respectively. In series [2], the inhibition constant (Ki) was under 1 nM. Further, the concentration at 1 h in series [3] was found to be 1510 ng/g; in [5], 4880 ng/mL.

Turning to `CCn1nc(C)cc1Nc1nc(C)nc2[nH]c3cc(-c4c(C)noc4C)c(OC)cc3c12`, the IC50 in series [2] was determined as 16.8 nM; in the series with MOLM-13, 15.4 nM; in the series with MDA-MB-231 [6], 26.3 nM. In series [2], the Ki was 3.4 nM.

On to `COc1cc2c(cc1-c1c(C)noc1C)[nH]c1nc(C)nc(Nc3nn(C)c4cccnc34)c12`, for which, in [2], the IC50 amounted to 229 nM and the Ki came to 78 nM.

On to `COc1cc2c(cc1-c1c(C)noc1C)[nH]c1nc(C)nc(Nc3cc(C)n(C)n3)c12`, for which the IC50 in [2] came out at 24.9 nM; with MOLM-13 it was 30.7 nM; in the series with MDA-MB-231 [6] it was 81.1 nM. For the same compound, in series [2], the Ki was found to be 6.3 nM.

As for `COc1cc2c(cc1-c1c(C)noc1C)[nH]c1nc(C)nc(Nc3cc(C)nn3C3CCC3)c12`, the values for the IC50 (in series [2]; in the series on MOLM-13; in the series with MDA-MB-231 [6]) were 14.3 nM, 38.8 nM and 26 nM, respectively. Moreover, the Ki in series [2] is 2.6 nM.

Take `COc1cc2c(cc1-c1c(C)noc1C)[nH]c1nc(C)nc(Nc3nn(C)c4c(F)cccc34)c12`: in series [2], the IC50 was determined as 95.2 nM and the Ki was determined as 31 nM.

Consider `COc1cc2c(cc1-c1c(C)noc1C)[nH]c1nc(C)nc(Nc3nn(C)c4c3CCCC4)c12`, for which the Ki in series [2] was under 1 nM. Also, the IC50 came out at 41.9 nM in the series with MOLM-13 and 58.3 nM in the series on MDA-MB-231 [6].

Consider `COc1cc2c(cc1-c1c(C)noc1C)[nH]c1nc(C)nc(Nc3nn(CCO)c4ccccc34)c12`, for which, in series [2], the IC50 turned out to be 9.8 nM and the inhibitory constant (Ki) worked out at 1 nM.

For the compound `COc1cc2c(cc1-c1c(C)noc1C)[nH]c1nc(C)nc(Nc3nn(C)c4ncccc34)c12`, in [2], the IC50 is 20.8 nM and the Ki was determined as 4.9 nM.

As to `COc1cc2c(cc1-c1c(C)noc1C)[nH]c1nc(C)nc(Nc3n[nH]c4ccccc34)c12`, in series [2], the IC50 was 11.8 nM and the Ki worked out at 1.7 nM.

`COc1cc2c(cc1-c1c(C)noc1C)[nH]c1nc(C)nc(Nc3cc(C(C)C)nn3C)c12`: the concentration at 6 h in [1] was found to be 166 ng/g; in series [4], 1870 ng/mL. In addition, the Ki in series [2] was under 1 nM. Moreover, the concentration at 1 h was determined as 736 ng/g in series [3] and 6240 ng/mL in series [5]. For the same compound, the IC50 with MOLM-13 is 11.7 nM; with MDA-MB-231 [6] it was 26 nM.

Turning to `COc1cc2c(cc1-c1c(C)noc1C)[nH]c1nc(C)nc(Nc3nn(C)c4ccncc34)c12`, in [2], the IC50 amounted to 228 nM and the inhibition constant (Ki) worked out at 77.9 nM.

As to `Cc1sc2c(c1C)C(c1ccc(Cl)cc1)=N[C@@H](CC(=O)Nc1ccc(O)cc1)c1nnc(C)n1-2` [BIRABRESIB], the inhibition in vivo at 50 mg/kg in the series with RS4-11 is 33%; in the series on MDA-MB-231 [7], 21%.

Turning to `COc1cc2c(cc1-c1c(C)noc1C)[nH]c1nc(C)nc(Nc3nn(C)c4cccc(F)c34)c12`, the Ki in [2] is 21.5 nM.

For the compound `COc1cc2c(cc1-c1c(C)noc1C)[nH]c1nc(C)nc(Nc3nn(C)c4ccc(F)cc34)c12`, in [2], the Ki was determined as 16.7 nM.

As to `COc1cc2c(cc1-c1c(C)noc1C)[nH]c1nc(C)nc(Nc3cc(C(C)(C)C(F)(F)F)nn3C)c12`, the IC50 in series [2] was 13.8 nM; in the series with MOLM-13, 75 nM; in the series with MDA-MB-231 [6], 164 nM. Moreover, the Ki in [2] was found to be 2.4 nM.

As for `COc1cc2c(cc1-c1c(C)noc1C)[nH]c1nc(C)nc(Nc3c(C)c(C4CC4)nn3C)c12`, the IC50 is 51.7 nM in series [2], 201 nM in the series with MOLM-13 and 319 nM in the series with MDA-MB-231 [6]. Also, the Ki in [2] was 15.8 nM.

Take `COc1cc2c(cc1-c1c(C)noc1C)[nH]c1nc(C)nc(Nc3cc(C)nn3C)c12`: the IC50 in series [2] was 9.4 nM; in the series on MOLM-13 it was 10.3 nM; in the series with MDA-MB-231 [6] it was 55.1 nM. Further, the Ki in [2] stood at 0.8 nM.

`COc1cc2c(cc1-c1c(C)noc1C)[nH]c1nc(C)nc(Nc3nn(C)c4cc(F)ccc34)c12`: in [2], the IC50 came to 87.6 nM and the inhibitory constant (Ki) came out at 28.4 nM.

For the compound `COc1cc2c(cc1-c1c(C)noc1C)[nH]c1nc(C)nc(Nc3cc(C(F)(F)F)nn3C)c12`, the IC50 stood at 15.8 nM in series [2], 56 nM in the series on MOLM-13 and 156 nM in the series with MDA-MB-231 [6]. The inhibition constant Ki in [2] came to 3.1 nM.

For `COc1cc2c(cc1-c1c(C)noc1C)[nH]c1nc(C)nc(Nc3nn(C)c4ccccc34)c12`, in series [2], the half-inhibitory concentration (IC50) came to 9.1 nM and the Ki was 0.7 nM.

As to `COc1cc2c(cc1-c1c(C)noc1C)[nH]c1nc(C)nc(Nc3cc(C4CCC4)nn3C)c12`, the IC50 in series [2] stood at 12.8 nM; in the series with MOLM-13 it was 26.6 nM; in the series on MDA-MB-231 [6] it was 63.2 nM. In series [2], the Ki was 2 nM.

For the compound `COc1cc2c(cc1-c1c(C)noc1C)[nH]c1nc(C)nc(Nc3cc(C)nn3C3CCCC3)c12`, the IC50 in series [2] came out at 4 nM; in the series on MOLM-13, 17.7 nM; in the series with MDA-MB-231 [6], 25 nM. Besides, the Ki in series [2] was under 1 nM.

As for `COc1cc2c(cc1-c1c(C)noc1C)[nH]c1nc(C)nc(Nc3cc(C)nn3C(C)(C)C)c12`, the concentration at 0.5 h in [8] was 5230 ng/g; in [9], 3680 ng/mL. Further, the concentration at 6 h was determined as 621 ng/g in [1] and 127 ng/mL in series [4]. Besides, the IC50 is 4.4 nM in [2], 10.6 nM in the series on MOLM-13 and 13.9 nM in the series with MDA-MB-231 [6]. Further, in series [2], the Ki is under 1 nM.

As to `COc1cc2c(cc1-c1c(C)noc1C)[nH]c1nc(C)nc(Nc3c4c(nn3C)CCCC4)c12`, the concentration at 6 h is 132 ng/g in series [1] and 1150 ng/mL in series [4]. For the same compound, the IC50 was 4.9 nM in series [2], 11.3 nM in the series on MOLM-13 and 17.5 nM with MDA-MB-231 [6]. Moreover, the Ki in [2] is under 1 nM. For the same compound, the concentration at 1 h was 466 ng/g in series [3] and 2980 ng/mL in series [5].

As to `COc1cc2c(cc1-c1c(C)noc1C)[nH]c1nc(C)nc(Nc3cc(C)nn3C(C)C)c12`, the Ki in [2] stood at 0.5 nM. In addition, the IC50 with MOLM-13 amounted to 5 nM; in the series with MDA-MB-231 [6], 29.6 nM.

As for `COc1ccc2c(Nc3nc(C)nc4[nH]c5cc(-c6c(C)noc6C)c(OC)cc5c34)nn(C)c2c1`, in [2], the IC50 stood at 196 nM and the Ki turned out to be 66.5 nM.

The term IC50 denotes the midpoint of a concentration-inhibition curve. By Ki is commonly meant a dissociation constant, usually derived from enzyme kinetics or from competition with a known ligand.
